Test results from ChEMBL document CHEMBL2176927 (J Med Chem, 2012).
pIC50, pKi: −log10 of the molar value. Calls of active or inactive are those of the source. The rule behind the calls is not given here.

Tests used:
[1] = biological target: T1, Cytochrome P450 1A2 (Homo sapiens, UniProt P05177); experiment: Inhibition of CYP1A2-mediated phenacetin metabolism; format: ADME; settings: recombinant enzyme
T1 sequence (P05177 whole entry): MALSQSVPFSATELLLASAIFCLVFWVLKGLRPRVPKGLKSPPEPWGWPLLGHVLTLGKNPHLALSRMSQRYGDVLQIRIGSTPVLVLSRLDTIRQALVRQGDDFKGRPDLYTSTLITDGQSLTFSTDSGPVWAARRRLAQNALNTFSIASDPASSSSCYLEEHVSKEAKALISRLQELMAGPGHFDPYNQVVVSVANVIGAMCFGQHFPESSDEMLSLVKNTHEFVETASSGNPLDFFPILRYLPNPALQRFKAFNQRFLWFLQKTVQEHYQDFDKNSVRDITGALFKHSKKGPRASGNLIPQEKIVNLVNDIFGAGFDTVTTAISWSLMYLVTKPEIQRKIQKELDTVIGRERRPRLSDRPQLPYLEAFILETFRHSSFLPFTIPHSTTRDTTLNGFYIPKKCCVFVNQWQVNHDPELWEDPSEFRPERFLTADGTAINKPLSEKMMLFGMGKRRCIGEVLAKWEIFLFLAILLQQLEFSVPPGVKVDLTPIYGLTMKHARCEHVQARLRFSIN

[2] = Clearance in mouse liver microsomes; format: ADME, Microsome
In short: (§1)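 Hepatic clearance (Clhep) predicted from incubation with human, rat or mouse liver microsomes.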

[3] = organism: Mus musculus; settings: PC-3, 25 to 100 mg/kg
[4] = Plasma protein binding in rat; format: ADME, cell-free; settings: read-out: PPB (converted)
[5] = Clearance in human liver microsomes; format: ADME, Microsome; in short: as §1
[6] = Oral bioavailability in mouse at 5 mg/kg; format: ADME, organism-based; settings: in vivo
[7] = system: PC-3; experiment: Cytotoxicity against human pTEN deficient PC3 after 3 days; format: functional, cell-based; settings: PC-3, 72 h
[8] = Volume of distribution at steady state in mouse at 1 mg/kg, iv; format: ADME, organism-based; set-up: dose 1 mg/kg, route intravenous; settings: in vivo, read-out: Vdss
[9] = organism: Mus musculus; settings: U-87MG ATCC, 100 mg/kg
[10] = biological target: Cytochrome P450 2D6 (Homo sapiens, UniProt P10635); experiment: Inhibition of CYP2D6-mediated dextromethorphan metabolism; format: ADME; settings: recombinant enzyme
Chain of Cytochrome P450 2D6 (P10635 whole entry): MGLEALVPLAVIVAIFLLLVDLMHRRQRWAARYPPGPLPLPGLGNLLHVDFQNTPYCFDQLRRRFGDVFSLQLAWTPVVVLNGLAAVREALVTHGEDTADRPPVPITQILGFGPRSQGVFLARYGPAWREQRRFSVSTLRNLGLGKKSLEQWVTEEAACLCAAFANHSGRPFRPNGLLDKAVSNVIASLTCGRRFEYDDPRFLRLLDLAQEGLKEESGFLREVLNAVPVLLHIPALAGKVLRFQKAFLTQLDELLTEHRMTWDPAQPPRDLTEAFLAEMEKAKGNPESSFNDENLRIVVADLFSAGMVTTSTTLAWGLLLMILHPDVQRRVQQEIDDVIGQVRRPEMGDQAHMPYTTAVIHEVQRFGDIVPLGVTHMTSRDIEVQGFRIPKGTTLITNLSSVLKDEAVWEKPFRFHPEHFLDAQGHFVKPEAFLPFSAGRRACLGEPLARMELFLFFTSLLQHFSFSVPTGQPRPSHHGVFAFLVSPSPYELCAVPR

[11] = system: PC-3; experiment: Antitumor activity against human PC3 cells xenografted mouse assessed as tumor growth inhibition at 50 mg/kg, po qd for 14 days; format: functional, organism-based; set-up: dose 50 mg/kg
In short: (§2)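 Female NCR.nude mice with subcutaneous NCI-PC3 flank tumours, dosed orally once daily (or twice daily at the same daily total) for 14 days from a mean tumour volume of 200 mm3; 5 mice/group. Caliper volume is (L x W x W)/2, measured twice weekly.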

[12] = Half life in mouse at 1 mg/kg, iv; format: ADME, organism-based; set-up: dose 1 mg/kg, route intravenous; settings: in vivo
[13] = Clearance in rat liver microsomes; format: ADME, Microsome; in short: as §1
[14] = Plasma protein binding in human; format: ADME, cell-free; settings: read-out: PPB (converted)
[15] = Cytotoxicity against human MCF7/neo expressing HER2 after 3 days; format: functional
[16] = organism: Mus musculus; settings: U-87MG ATCC, 100 mg/kg; remark: listed apart in the source
[17] = biological target: Cytochrome P450 2C9 (Homo sapiens, UniProt P11712); experiment: Inhibition of CYP2C9-mediated warfarin metabolism; format: ADME; settings: recombinant enzyme
Chain of Cytochrome P450 2C9 (P11712 whole entry): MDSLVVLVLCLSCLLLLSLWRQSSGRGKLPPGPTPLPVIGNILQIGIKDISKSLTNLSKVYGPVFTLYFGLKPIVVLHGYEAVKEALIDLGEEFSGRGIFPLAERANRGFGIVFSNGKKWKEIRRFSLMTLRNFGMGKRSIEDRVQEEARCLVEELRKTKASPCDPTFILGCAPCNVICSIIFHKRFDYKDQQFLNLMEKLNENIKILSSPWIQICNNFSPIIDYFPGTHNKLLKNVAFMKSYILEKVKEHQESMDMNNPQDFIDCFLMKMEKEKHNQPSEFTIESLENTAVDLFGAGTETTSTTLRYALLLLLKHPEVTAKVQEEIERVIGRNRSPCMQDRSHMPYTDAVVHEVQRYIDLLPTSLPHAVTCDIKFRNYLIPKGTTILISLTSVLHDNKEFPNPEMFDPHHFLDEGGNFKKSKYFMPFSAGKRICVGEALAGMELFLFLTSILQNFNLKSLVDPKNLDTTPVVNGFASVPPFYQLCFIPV

[18] = biological target: Cytochrome P450 3A4 (Homo sapiens, UniProt P08684); experiment: Inhibition of CYP3A4-mediated midazolam and testosterone metabolism; format: ADME; settings: recombinant enzyme
Chain of Cytochrome P450 3A4 (P08684 whole entry): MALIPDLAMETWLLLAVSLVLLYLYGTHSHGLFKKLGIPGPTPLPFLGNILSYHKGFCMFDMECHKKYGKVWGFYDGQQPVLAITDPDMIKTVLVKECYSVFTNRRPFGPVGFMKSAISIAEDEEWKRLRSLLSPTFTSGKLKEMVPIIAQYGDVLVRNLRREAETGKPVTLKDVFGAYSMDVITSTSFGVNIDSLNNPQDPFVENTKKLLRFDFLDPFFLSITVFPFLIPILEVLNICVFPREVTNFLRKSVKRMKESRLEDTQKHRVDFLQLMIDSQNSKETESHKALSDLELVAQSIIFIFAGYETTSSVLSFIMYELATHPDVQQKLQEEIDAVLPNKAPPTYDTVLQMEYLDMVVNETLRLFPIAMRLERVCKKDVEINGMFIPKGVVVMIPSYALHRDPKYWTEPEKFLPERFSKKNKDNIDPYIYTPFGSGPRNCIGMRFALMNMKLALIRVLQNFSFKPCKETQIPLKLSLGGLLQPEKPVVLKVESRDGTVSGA

[19] = organism: Mus musculus; settings: PC-3, 25 to 100 mg/kg; remark: listed apart in the source
[20] = Plasma protein binding in mouse; format: ADME, cell-free; settings: read-out: PPB (converted)
[21] = Inhibition of mTORC2 in human pTEN deficient NCI-PC3 cells assessed as reduction of Akt phosphorylation at Ser473; format: cell-based
[22] = system: Mus musculus; experiment: Toxicity in human PC3 cells xenografted mouse assessed as reduction of body weight at 200 mg/kg, po qd for 14 days; format: organism-based, PC-3; set-up: dose 200 mg/kg, route oral; scale not given: the % may be the effect or the level left; settings: in vivo, 336 h
In short: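 Same PC3 s.c. xenograft in nude mice with QD oral dosing, 5 animals per group. Body weight was measured twice weekly; loss above 10% is the protocol limit for tolerated doses and triggers a dosing holiday.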

[23] = biological target: Cytochrome P450 2C19 (Homo sapiens, UniProt P33261); experiment: Inhibition of CYP2C19-mediated mephenytoin metabolism; format: ADME; settings: recombinant enzyme
Chain of Cytochrome P450 2C19 (P33261 whole entry): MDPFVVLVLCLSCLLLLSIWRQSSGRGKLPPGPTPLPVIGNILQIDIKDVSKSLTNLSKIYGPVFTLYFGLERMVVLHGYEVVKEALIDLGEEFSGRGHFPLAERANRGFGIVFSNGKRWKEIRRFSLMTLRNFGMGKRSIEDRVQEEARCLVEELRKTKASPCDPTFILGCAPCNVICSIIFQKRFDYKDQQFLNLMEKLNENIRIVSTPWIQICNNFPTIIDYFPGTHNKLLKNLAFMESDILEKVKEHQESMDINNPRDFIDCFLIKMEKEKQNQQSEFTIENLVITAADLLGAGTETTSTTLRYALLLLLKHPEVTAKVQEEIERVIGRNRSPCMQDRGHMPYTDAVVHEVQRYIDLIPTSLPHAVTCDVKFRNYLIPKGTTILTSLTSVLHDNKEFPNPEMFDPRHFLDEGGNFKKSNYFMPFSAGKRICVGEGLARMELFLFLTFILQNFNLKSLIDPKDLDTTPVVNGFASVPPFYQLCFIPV

[24] = Clearance in mouse at 1 mg/kg, iv; format: ADME, organism-based; set-up: dose 1 mg/kg, route intravenous; settings: in vivo
[25] = AUC in mouse at 5 mg/kg, po; format: ADME, organism-based; set-up: dose 5 mg/kg, route oral; settings: plasma
[26] = system: PC-3; experiment: Antitumor activity against human PC3 cells xenografted mouse assessed as tumor growth inhibition at […] to 100 mg/kg, po bid for 14 days; format: functional, organism-based; in short: as §2
[27] = system: PC-3; experiment: Antitumor activity against human PC3 cells xenografted mouse assessed as tumor growth inhibition at 6.25 to 100 mg/kg, po qd for 14 days; format: functional, organism-based; in short: as §2
[28] = system: Mus musculus; experiment: Toxicity in human PC3 cells xenografted mouse assessed as reduction of body weight at 100 mg/kg, po qd for 14 days; format: organism-based, PC-3; set-up: dose 100 mg/kg, route oral; scale not given: the % may be the effect or the level left; settings: in vivo, 336 h
In short: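 Female NCR.nude mice implanted s.c. in right hind flank with NCI-PC3 cells (5 × 10^6 in Hank's balanced salt solution). Dosing started QD at average tumor volume 200 mm3, 5 mice per group. Body weight recorded twice weekly; 10% body weight loss was the limit for tolerated doses, and mice were euthanized at 20% loss or tumor volume 2000 mm3.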

[29] = biological target: T2, Phosphatidylinositol 4,5-bisphosphate 3-kinase catalytic subunit delta isoform (Homo sapiens) (UniProt O00329); experiment: Inhibition of PI3Kdelta at 1 uM
T2 sequence (whole entry): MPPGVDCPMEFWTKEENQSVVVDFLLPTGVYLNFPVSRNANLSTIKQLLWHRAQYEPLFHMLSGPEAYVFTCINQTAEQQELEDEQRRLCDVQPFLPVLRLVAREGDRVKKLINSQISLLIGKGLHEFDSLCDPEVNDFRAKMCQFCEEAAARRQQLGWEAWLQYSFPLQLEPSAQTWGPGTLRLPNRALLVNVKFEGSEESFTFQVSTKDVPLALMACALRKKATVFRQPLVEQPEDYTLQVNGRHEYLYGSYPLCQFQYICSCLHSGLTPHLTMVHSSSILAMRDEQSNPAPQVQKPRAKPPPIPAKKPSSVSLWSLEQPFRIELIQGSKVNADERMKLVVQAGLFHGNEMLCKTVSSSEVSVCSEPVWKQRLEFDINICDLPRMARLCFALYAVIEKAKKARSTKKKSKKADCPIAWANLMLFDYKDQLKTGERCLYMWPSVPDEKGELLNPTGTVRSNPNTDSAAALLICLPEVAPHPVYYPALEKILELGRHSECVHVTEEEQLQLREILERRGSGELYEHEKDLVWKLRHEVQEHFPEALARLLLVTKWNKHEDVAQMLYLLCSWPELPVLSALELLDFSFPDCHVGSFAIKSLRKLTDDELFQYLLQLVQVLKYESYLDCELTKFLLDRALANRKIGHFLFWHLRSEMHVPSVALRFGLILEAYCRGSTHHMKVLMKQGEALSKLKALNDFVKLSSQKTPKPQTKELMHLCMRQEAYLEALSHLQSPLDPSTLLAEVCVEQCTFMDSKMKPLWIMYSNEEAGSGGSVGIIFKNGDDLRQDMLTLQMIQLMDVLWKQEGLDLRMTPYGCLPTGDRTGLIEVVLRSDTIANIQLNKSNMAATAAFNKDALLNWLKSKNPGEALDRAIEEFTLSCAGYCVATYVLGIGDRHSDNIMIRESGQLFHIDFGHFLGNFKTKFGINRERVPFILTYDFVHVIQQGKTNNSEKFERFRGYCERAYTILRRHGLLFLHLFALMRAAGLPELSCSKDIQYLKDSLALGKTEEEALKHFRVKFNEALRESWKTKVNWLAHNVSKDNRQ
In short: (§3)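 Kinase selectivity panel of 250 kinases. Test compound at 1 µM; percent inhibition recorded for each kinase.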

[30] = biological target: Phosphatidylinositol 4,5-bisphosphate 3-kinase catalytic subunit gamma isoform (Homo sapiens) (UniProt P48736); experiment: Inhibition of PI3Kgamma at 1 uM; in short: as §3
Chain of Phosphatidylinositol 4,5-bisphosphate 3-kinase catalytic subunit gamma isoform (Homo sapiens) (P48736 whole entry, looked up, canonical isoform): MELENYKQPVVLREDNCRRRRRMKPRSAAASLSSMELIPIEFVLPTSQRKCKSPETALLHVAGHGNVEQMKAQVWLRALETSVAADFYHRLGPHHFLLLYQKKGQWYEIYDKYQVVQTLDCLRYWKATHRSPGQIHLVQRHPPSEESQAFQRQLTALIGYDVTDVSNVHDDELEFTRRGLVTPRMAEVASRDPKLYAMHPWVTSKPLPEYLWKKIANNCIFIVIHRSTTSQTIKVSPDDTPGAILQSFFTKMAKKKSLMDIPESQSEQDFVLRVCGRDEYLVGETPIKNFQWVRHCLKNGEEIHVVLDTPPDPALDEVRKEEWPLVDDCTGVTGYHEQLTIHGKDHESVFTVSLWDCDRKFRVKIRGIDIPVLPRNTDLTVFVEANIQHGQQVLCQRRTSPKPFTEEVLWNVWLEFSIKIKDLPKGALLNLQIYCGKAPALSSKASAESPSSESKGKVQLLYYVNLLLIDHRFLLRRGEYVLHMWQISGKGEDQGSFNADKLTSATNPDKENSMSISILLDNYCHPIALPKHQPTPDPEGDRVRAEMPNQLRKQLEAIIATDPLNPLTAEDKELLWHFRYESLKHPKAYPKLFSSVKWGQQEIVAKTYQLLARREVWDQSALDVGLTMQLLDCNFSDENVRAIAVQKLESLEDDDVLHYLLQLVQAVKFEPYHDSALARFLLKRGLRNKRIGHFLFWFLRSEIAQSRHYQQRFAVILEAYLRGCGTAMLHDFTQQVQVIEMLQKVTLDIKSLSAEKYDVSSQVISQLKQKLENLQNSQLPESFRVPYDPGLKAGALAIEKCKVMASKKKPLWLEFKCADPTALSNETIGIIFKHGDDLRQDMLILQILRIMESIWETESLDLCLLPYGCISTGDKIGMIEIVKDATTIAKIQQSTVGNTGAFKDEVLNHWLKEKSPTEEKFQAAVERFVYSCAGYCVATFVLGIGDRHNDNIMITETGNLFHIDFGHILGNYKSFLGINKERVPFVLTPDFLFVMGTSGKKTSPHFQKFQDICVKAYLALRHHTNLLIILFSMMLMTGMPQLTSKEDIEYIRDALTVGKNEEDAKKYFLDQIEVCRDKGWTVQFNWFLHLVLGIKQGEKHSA

[31] = system: Mus musculus; experiment: Inhibition of mTORC2 in human PC3 cells xenografted mouse assessed as reduction of phosphorylated Akt level at 12.5 to 100 mg/kg, po after 6 hrs; format: functional, organism-based; settings: PC-3
In short: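 NCI-PC3 s.c. xenografts in female NCR.nude mice grown to about 500 mm3, then randomized (n = 4). Oral suspension in 0.5% methylcellulose/0.2% Tween 80. Tumors were lysed, normalized by BCA assay, and loaded at 20 µg/well. pAkt Ser473 and total Akt were measured in duplex on Meso Scale electrochemiluminescence in duplicate per mouse, relative to time-matched vehicle mean.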

[32] = biological target: Phosphatidylinositol 4,5-bisphosphate 3-kinase catalytic subunit alpha isoform (Homo sapiens) (UniProt P42336); experiment: Inhibition of PI3Kalpha at 1 uM; in short: as §3
Chain of Phosphatidylinositol 4,5-bisphosphate 3-kinase catalytic subunit alpha isoform (Homo sapiens) (P42336 whole entry, canonical isoform): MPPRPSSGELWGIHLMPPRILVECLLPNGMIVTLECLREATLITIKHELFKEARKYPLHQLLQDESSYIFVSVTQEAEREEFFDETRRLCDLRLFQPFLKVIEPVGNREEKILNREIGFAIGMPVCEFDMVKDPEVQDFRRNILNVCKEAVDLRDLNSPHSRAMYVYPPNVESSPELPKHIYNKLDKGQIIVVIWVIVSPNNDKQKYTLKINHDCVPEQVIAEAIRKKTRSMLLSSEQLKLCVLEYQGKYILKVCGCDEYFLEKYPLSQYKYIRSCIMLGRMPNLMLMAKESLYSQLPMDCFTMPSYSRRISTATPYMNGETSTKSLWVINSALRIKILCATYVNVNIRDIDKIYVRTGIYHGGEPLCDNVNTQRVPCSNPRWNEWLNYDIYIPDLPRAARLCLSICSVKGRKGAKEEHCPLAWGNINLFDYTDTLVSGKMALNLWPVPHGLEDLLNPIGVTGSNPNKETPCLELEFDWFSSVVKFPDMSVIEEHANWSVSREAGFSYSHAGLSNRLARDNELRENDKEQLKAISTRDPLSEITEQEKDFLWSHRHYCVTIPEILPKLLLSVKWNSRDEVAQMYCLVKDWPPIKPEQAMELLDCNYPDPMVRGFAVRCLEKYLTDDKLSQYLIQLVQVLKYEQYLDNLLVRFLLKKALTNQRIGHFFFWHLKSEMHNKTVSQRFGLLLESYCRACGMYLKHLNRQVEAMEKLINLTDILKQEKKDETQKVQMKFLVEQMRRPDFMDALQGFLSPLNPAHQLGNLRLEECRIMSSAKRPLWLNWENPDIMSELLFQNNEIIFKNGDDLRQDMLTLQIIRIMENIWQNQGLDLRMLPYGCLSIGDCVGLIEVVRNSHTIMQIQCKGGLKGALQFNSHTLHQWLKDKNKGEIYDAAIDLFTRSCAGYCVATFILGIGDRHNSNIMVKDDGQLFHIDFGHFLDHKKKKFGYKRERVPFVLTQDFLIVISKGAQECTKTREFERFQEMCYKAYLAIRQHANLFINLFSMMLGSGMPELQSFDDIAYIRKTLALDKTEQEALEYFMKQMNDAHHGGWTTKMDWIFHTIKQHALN

[33] = biological target: Serine/threonine-protein kinase mTOR (Homo sapiens, UniProt P42345); experiment: Inhibition of human recombinant mTOR by FRET assay
[34] = system: Mus musculus; experiment: Inhibition of mTORC1 in human PC3 cells xenografted mouse assessed as reduction of phosphorylated p70S6K level at 12.5 to 100 mg/kg, po after 6 hrs; format: functional, organism-based; settings: PC-3

| SMILES | inhibition (INH) [1] | CLhep predicted [2] [mL/min/kg] | fraction unbound [4] | CLhep predicted [5] [mL/min/kg] | bioavailability [6] [%] | pIC50 [7] | Vd [8] [L/kg] | inhibition (INH) [10] | half-life [12] [h] | CLhep predicted [13] [mL/min/kg] | fraction unbound [14] | inhibition (INH) [17] | inhibition (INH) [18] | fraction unbound [20] | pIC50 [21] | inhibition (INH) [23] | clearance [24] [mL/min/kg] | AUC [25] [µM·h] | TGI [27] | other results |
| --- | --- | --- | --- | --- | --- | --- | --- | --- | --- | --- | --- | --- | --- | --- | --- | --- | --- | --- | --- | --- |
| CCNC(=O)Nc1ccc(-c2nc3c(c(N4CCOC[C@@H]4C)n2)CCN(c2ncccn2)C3)cc1 | Not Active | 61 | 0.03 | 15 | 42 | 6.82 | 1.2 | Not Active | 1.7 | 33 | 0.02 | Not Active | Not Active | 0.01 | 8.48 | Not Active | 36 | 2 | Active | inhibition [3]: Active; inhibition [9]: inactive; TGI [11]: Active; pIC50 [15]: 7.24; inhibition [16]: inactive; inhibition [19]: Active; Activity [22]: 10%; TGI [26]: Active |
| CCNC(=O)Nc1ccc(-c2nc3c(c(N4CCOCC4)n2)CCN(c2ncccn2)C3)cc1 | Not Active | 40 | 0.01 | 13 | 70 | 6.54 | 1.1 | Not Active | 0.7 | 31 | 0.02 | Not Active | Not Active | 0.01 | 7.60 | Not Active | 22 | 5.7 | Active | Activity [28]: > 10%; inhibition [29]: 50%; inhibition [30]: 50%; inhibition [31]: Active; inhibition [32]: 50%; pKi [33]: 8.26; inhibition [34]: Active |
